Screening results as filed in PubChem BioAssay.
An excerpt weighted towards active compounds, which were near 2.5% of everything screened.
SENP6 block: inhibitors of human SENP6 protease; Recombinant SENP6 catalytic domain, aminoluciferin luminescence; Q9GZR1; inhibition, % at 10 µM; 330,000 tested, 1.8% active;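 active = inhibition above about 50% at the single tested dose, limit read from the data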;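 also: plate controls were DMSO wells with enzyme for no effect and DMSO wells lacking enzyme for full effect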
SENP8 block-1: blocks the human protease SENP8 | inhibition, % at 10 µM | Q96LD8 | 330,000 tested, 1.2% active | purified SENP8, Z-RLRGG-aminoluciferin cleavage, luminescence; in the data active = inhibition above about 50%
SENP8 block-2: blocks human SENP8 cleavage of Nedd8 substrate | 360,000 tested, 0.64% active | AID 602440 | Q96LD8 | inhibition, % at 20 µM | recombinant SENP8, Nedd8 substrate fluorescence; in the data active = inhibition mostly above about 40%, no sharp cut-off; inactive = mostly below about 27%
SENP7 block: blocks the human protease SENP7 | Q9BQF6 | recombinant SENP7, Z-RLRGG-aminoluciferin luminescence, 40 min | inhibition, % at 5 µM | 330,000 tested, 1.5% active;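 active = inhibition above about 50% at the single test dose, limit read from the data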;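 also: plate controls were DMSO with enzyme for no effect and no enzyme buffer wells for full effect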
Target sequence (Q9BQF6 706-1050 limits assumed): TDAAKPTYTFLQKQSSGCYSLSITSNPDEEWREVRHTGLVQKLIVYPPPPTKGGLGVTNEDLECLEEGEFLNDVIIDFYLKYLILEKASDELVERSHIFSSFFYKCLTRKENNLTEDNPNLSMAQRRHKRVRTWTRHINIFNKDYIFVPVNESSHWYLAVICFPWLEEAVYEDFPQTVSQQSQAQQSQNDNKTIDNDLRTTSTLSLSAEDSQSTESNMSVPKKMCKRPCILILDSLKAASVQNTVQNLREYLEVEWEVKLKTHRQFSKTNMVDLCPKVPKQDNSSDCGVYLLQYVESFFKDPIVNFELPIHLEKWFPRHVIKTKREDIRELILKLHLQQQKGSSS
SENP1 inh: inhibitors of human SENP1 SUMO protease catalytic domain. recombinant SENP1 catalytic domain, CyPet-SUMO1-YPet FRET cleavage. 360,000 tested, 0.21% active. AID 624204. inhibition, % at 10 µM;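 active = inhibition at least 30% at 10 µM, raw YFP signal under a set limit, fluorescence ratio 0.5 to 1.5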;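 also: 0% = enzyme with DMSO and 100% = no enzyme wells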
Target sequence (Q9P0U3 419-644 limits assumed): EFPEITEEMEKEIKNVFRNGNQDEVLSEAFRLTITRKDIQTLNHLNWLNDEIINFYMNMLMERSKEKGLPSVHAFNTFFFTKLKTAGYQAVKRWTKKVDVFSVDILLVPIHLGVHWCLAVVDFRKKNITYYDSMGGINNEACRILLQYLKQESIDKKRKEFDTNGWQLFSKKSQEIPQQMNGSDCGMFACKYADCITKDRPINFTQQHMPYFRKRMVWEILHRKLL
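Test system: hSENP1 catalytic domain, recombinant; Amount: 20 pM final SENP1 enzyme; Medium: Tris pH 8 buffer plus EDTA, NaCl, BME, BSA, NP40, catalase; Schedule: 50 min enzyme reaction, room temperature, light-protected; Technique: FRET fluorescence in CFP and YFP emission channels; Controls: no-enzyme wells low, DMSO-plus-enzyme wells high control.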
SENP8 confirm: human SENP8 inhibition, confirmed | Recombinant SENP8, Z-RLRGG-aminoluciferin luminescence, 60 min | 6,200 tested, 40% active | shares compounds with SENP7 block | inhibition, % at 12.5 µM;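 active = mean inhibition across replicates above about 50%, limit read from the data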
SENP6 confirm: confirmation of human SENP6 protease inhibitors; shares compounds with SENP7 block; recombinant SENP6, Z-RLRGG-aminoluciferin luminescence; inhibition, % at 12.5 µM; 6,200 tested, 58% active; AID 488915
SENP7 conf: human SENP7 inhibition, confirmed | inhibition, % at 12.5 µM | shares compounds with SENP7 block | 6,200 tested, 69% active | recombinant SENP7, Z-RLRGG-aminoluciferin luminescence, 40 min
Casp3 SENP sel: inhibits human caspase-3 in SENP selectivity test; inhibition, % at 12.5 µM; purified caspase-3, Z-DEVD-aminoluciferin luminescence, 60 min; 6,200 tested, 60% active; shares compounds with SENP7 block;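 active = mean inhibition above about 50%, limit read from the data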;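 also: plate controls were enzyme with DMSO for no effect and wells without caspase-3 for full effect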
Luc interf: counter-screen for SENP inhibitors: luminescence interference; shares compounds with SENP7 block; Pre-incubated SENP8/Z-RLRGG-aminoluciferin, luciferase luminescence interference; inhibition, % at 12.5 µM; 6,200 tested, 39% active; AID 488919;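 active = mean inhibition above about 50% when retested at one dose, limit read from the data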;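 also: plate controls were DMSO wells with completed reaction for no effect and substrate without enzyme for full effect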
* = called active by the depositor; i = inactive; . = no result given.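 The calls were made as follows, unless noted: active = mean inhibition above about 50% in the one-dose retest (limit read from the data); inactive = the rest.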

SMILES | SENP6 block | SENP8 block-1 | SENP8 block-2 | SENP7 block | SENP1 inh | SENP8 confirm | SENP6 confirm | SENP7 conf | Casp3 SENP sel | Luc interf
COc1ccc(-c2nc3ccccc3n2Cc2ccccc2)cc1 | -6 | 5 | 1 | 1 | 1 | . | . | . | . | .
CCC1C(=O)NCCN1C(=O)c1ccc(OC)c(OC2CCN(C(C)=O)CC2)c1 (centres undefined) | -14 | 0 | 6 | 9 | 0 | . | . | . | . | .
COc1cccc(/C=N/NC(=O)c2ccoc2C)c1O | 92* | 87* | -43 | 95* | -1 | 93* | 93* | 100* | 97* | 40
O=[N+]([O-])c1ccc(N=Nc2ccc(O)cc2O)cc1 | 97* | 96* | 5 | 98* | 3 | 100* | 101* | 104* | 99* | 99*
O=C(OCC(=O)N1CCOCC1)c1cc(-c2ccccc2)nc2ccccc12 | -1 | 3 | -95 | 5 | 1 | . | . | . | . | .
CC(C)Cc1cc(C(=O)Nc2cc(Cl)ccc2Cl)no1 | -17 | 1 | 4 | -5 | 2 | . | . | . | . | .
COc1ccc(NC(=O)Nc2ccc(F)cc2F)cc1 | 74* | 59* | 6 | 80* | 1 | 58* | 71* | 93* | 80* | 26
Cc1ccc(/C=N/Nc2cccc3cccnc23)c(O)c1 | 78* | 70* | -54 | 92* | -69 | 86* | 93* | 78* | 77* | 58*
COc1cccc(C(=O)N2CCC2(C)C(=O)O)c1 (centres undefined) | . | . | 8 | . | -1 | . | . | . | . | .
Cc1ccc(C(=O)Nc2sc3c(c2C(=O)O)CCCC3)o1 | 89* | 91* | -466 | 75* | -1 | 95* | 94* | 101* | 96* | 92*
COc1ccc(OCC2CCNCC2)cc1 | 1 | -10 | 5 | 0 | -1 | . | . | . | . | .
Cc1c(NC(=S)Nc2ccc(Cl)cc2)c(=O)n(-c2ccccc2)n1C | 0 | -1 | 7 | 3 | 1 | . | . | . | . | .
CC(=O)c1ccc(-c2nc3ccccc3n2C)o1 | 49 | 18 | -402 | 31 | -5 | . | . | . | . | .
CCOc1ccccc1/C=N/NC(=O)c1nnn(-c2nonc2N)c1CN1CCCCCC1 | -4 | -10 | -234 | -9 | -1 | . | . | . | . | .
CCOC(=O)c1ccc(N/C=C/C(=O)c2ccccc2)cc1 | 93* | 84* | -469 | 95* | -135 | 13 | 57* | 24 | 67* | 9
O=C(Nc1ccc2c(c1)OCO2)c1ccc(COc2ccc3c(c2)CCC3)o1 | 54* | 24 | 6 | -5 | 1 | 16 | 30 | 37 | 14 | 20
COc1ccccc1/C=C1\Cc2ccccc2C1=O | . | . | -169 | . | -25 | . | . | . | . | .
O=C(Cn1cc2c(n1)CCCCC2)Nc1ccccc1Br | -7 | -3 | 13 | -1 | -1 | . | . | . | . | .
Nc1ncnc2c1cnn2C1CCCCC1 | 17 | 6 | 14 | 4 | 2 | . | . | . | . | .
Cc1cccc(-c2cc3nc4c(c(N5CCOCC5)n3n2)CCCC4)c1 | 65* | 53* | -198 | 5 | 1 | 60* | 51* | 50 | 48 | 13
CCNc1ccc(C(=O)OCC(=O)N(Cc2ccccc2)C(C)(C)C)cc1[N+](=O)[O-] | -5 | -8 | 10 | 14 | 3 | . | . | . | . | .
COc1ccc(-c2csc(NC(=O)c3ccccc3Br)c2C(=O)O)cc1 | 53* | 30 | 5 | 6 | 1 | 49 | 49 | 68* | 48 | 62*
O=C(N/N=C/c1cccs1)c1n[nH]c2c1CCC2 | 79* | 50 | 4 | 77* | 3 | 41 | 70* | 89* | 90* | 51*
COc1cc(/C=C/c2ccc3cccc(O)c3n2)c(Br)cc1O | 84* | 87* | -219 | 77* | -24 | 63* | 86* | 100* | 55* | 10
COc1ccc2cc(C(c3nnnn3C3CCCC3)N3CCc4ccccc4C3)c(=O)[nH]c2c1 (centres undefined) | 13 | 66* | -275 | 74* | -102 | 5 | 9 | 2 | -3 | -4
SMILES | SENP6 block | SENP8 block-1 | SENP8 block-2 | SENP7 block | SENP1 inh | SENP8 confirm | SENP6 confirm | SENP7 conf | Casp3 SENP sel | Luc interf
Cc1cccc(-n2ncc3c(N(C)C4CCCCC4)ncnc32)c1 | 67* | 68* | -3 | 60* | -47 | -12 | -7 | -4 | 1 | 19
Cc1ccc(-c2nnc3sc(-c4ccncc4)nn23)cc1 | -16 | -8 | 2 | 57* | 0 | 1 | 5 | 10 | 6 | 3
Cc1ccc(/C=C2\Sc3ccccc3C2=O)s1 | 94* | 89* | -224 | 96* | -67 | 16 | 86* | 94* | 67* | 65*
COC(=O)c1cccc(-c2ccc(C(c3c(C)[nH][nH]c3=O)c3c(C)[nH][nH]c3=O)o2)c1 | 43 | 13 | 17 | 9 | 1 | . | . | . | . | .
CC(C)(C)c1ccc(/C=N/NC(=O)c2ccccn2)cc1 | 33 | 59* | 18 | 79* | 0 | 10 | 25 | 33 | 40 | 6
Cc1ccc(-c2nc3ccccc3n2C)o1 | 70* | 79* | -151 | 83* | -2 | 91* | 91* | 98* | 95* | 90*
O=C(Nc1ccc(OC(F)(F)F)cc1)c1[nH]ncc1[N+](=O)[O-] | 72* | 56* | 1 | 32 | 0 | 70* | 68* | 88* | 59* | 70*
Nc1ccc2nc(-c3ccc(Cl)cc3)[nH]c2c1 | 75* | 66* | -433 | 63* | -100 | 80* | 81* | 54* | 45 | 81*
Oc1cccc(C=NNc2ccccn2)c1 | . | . | 14 | . | 1 | . | . | . | . | .
CC1CCCCC1NC(=O)CSc1nnc(COc2ccc(Cl)cc2)o1 (centres undefined) | 14 | 2 | 8 | 1 | 1 | . | . | . | . | .
NC(=O)c1cccc(-c2ccnc3c2CC(C(=O)NCc2ccccc2)O3)c1 (centres undefined) | . | . | 3 | . | -2 | . | . | . | . | .
O=c1[nH]cnc2c1ncn2C1OC(CO)CC1F (centres undefined) | . | . | 7 | . | 0 | . | . | . | . | .
CN1C[C@@H]2[C@@H]3C(=O)N(Cc4ccccc4)C(=O)[C@@H]3[C@](Cc3ccccc3)(C1=O)N2C(=O)c1ccc(Cl)cc1 | . | . | -32 | . | 1 | . | . | . | . | .
COC(=O)Cc1ccc(NC(=O)c2ccc(Br)o2)cc1 | 51* | 26 | 11 | 32 | 1 | 37 | 31 | 68* | 70* | 49
COc1cccc(COC(=O)Cc2ccc(S(=O)(=O)N3CCOCC3)s2)c1OC | 1 | 4 | 13 | 5 | -1 | . | . | . | . | .
Cc1ccc2c(c1)Sc1c(ccc3ccccc13)N2 | 80* | 56* | -76 | 11 | -35 | 2 | 18 | 4 | 30 | 12
